This passage reports zone of inhibition and MIC results from ChEMBL document CHEMBL1152689, “Synthesis, tautomerism, and antimicrobial, anti-HCV, anti-SSPE, antioxidant, and antitumor activities of arylazobenzosuberones” (Bioorg Med Chem, 2009).

SMILES strings stand for the structures. ≈ marks a conversion by molar mass, not a printed value.

The subject of the first assay is Penicillium italicum. Briefly: Antimicrobial activity against Penicillium italicum at 5 ug/mL by agar diffusion method. The settings on record: read-out: IZ. In kind it is functional.
As to `c1ccc2c(c1)CCCc1nnc3nncn3c1-2`, the zone of inhibition at 5 µg/mL was 8 mm.

In the next assay the test system is Syncephalastrum racemosum. Briefly: Antimicrobial activity against Syncephalastrum racemosum at 5 ug/mL by agar diffusion method. In kind it is functional. To be noted: read-out: IZ.
Take `c1ccc2c(c1)CCCc1nnc3nncn3c1-2`: the zone of inhibition at 5 µg/mL worked out at 18 mm.

The next assay has as its system Candida albicans. The experiment in a line: Antimicrobial activity against Candida albicans at 5 ug/mL by agar diffusion method. The settings on record: read-out: IZ. In kind it is functional.
As for `c1ccc2c(c1)CCCc1nnc3nncn3c1-2`, the zone of inhibition at 5 µg/mL stood at 9 mm.

The next assay relates to Staphylococcus aureus. Briefly: Antimicrobial activity against Staphylococcus aureus at 5 ug/mL by agar diffusion method. In kind it is functional. The settings on record: read-out: IZ.
Regarding `c1ccc2c(c1)CCCc1nnc3nncn3c1-2`, the zone of inhibition at 5 µg/mL was 14 mm.

A further assay relates to Pseudomonas aeruginosa. Briefly: Antimicrobial activity against Pseudomonas aeruginosa at 5 ug/mL by agar diffusion method. In kind it is functional. The settings on record: read-out: IZ.
On to `c1ccc2c(c1)CCCc1nnc3nncn3c1-2`, for which the zone of inhibition at 5 µg/mL is 0 mm.

In the next assay the test system is Bacillus subtilis. The experiment in a line: Antimicrobial activity against Bacillus subtilis at 5 ug/mL by agar diffusion method. In kind it is functional. The settings on record: read-out: IZ.
`c1ccc2c(c1)CCCc1nnc3nncn3c1-2`: the zone of inhibition at 5 µg/mL was 16 mm.

The test system of the next assay is Escherichia coli. Briefly: Antimicrobial activity against Escherichia coli at 5 ug/mL by agar diffusion method. To be noted: read-out: IZ. In kind it is functional.
Regarding `c1ccc2c(c1)CCCc1nnc3nncn3c1-2`, the zone of inhibition at 5 µg/mL was determined as 9 mm.

Another assay concerns Aspergillus fumigatus. The experiment in a line: Antimicrobial activity against Aspergillus fumigatus at 2.5 ug/mL by agar diffusion method. In kind it is functional. To be noted: read-out: IZ.
Regarding `c1ccc2c(c1)CCCc1nnc3nncn3c1-2`, the zone of inhibition at 2.5 µg/mL amounted to 0 mm.

In the next assay the test system is Penicillium italicum. The experiment in a line: Antimicrobial activity against Penicillium italicum at 2.5 ug/mL by agar diffusion method. In kind it is functional. The settings on record: read-out: IZ.
As to `c1ccc2c(c1)CCCc1nnc3nncn3c1-2`, the zone of inhibition at 2.5 µg/mL was determined as 0 mm.

Another assay deals with Syncephalastrum racemosum. The experiment in a line: Antimicrobial activity against Syncephalastrum racemosum at 2.5 ug/mL by agar diffusion method. In kind it is functional. To be noted: read-out: IZ.
Turning to `c1ccc2c(c1)CCCc1nnc3nncn3c1-2`, the zone of inhibition at 2.5 µg/mL turned out to be 9 mm.

Another assay relates to Candida albicans. The experiment in a line: Antimicrobial activity against Candida albicans at 2.5 ug/mL by agar diffusion method. The settings on record: read-out: IZ. In kind it is functional.
As to `c1ccc2c(c1)CCCc1nnc3nncn3c1-2`, the zone of inhibition at 2.5 µg/mL amounted to 4 mm.

Another assay deals with Staphylococcus aureus. Briefly: Antimicrobial activity against Staphylococcus aureus at 2.5 ug/mL by agar diffusion method. In kind it is functional. The settings on record: read-out: IZ.
`c1ccc2c(c1)CCCc1nnc3nncn3c1-2`: the zone of inhibition at 2.5 µg/mL came to 8 mm.

For a further assay, the system named is Pseudomonas aeruginosa. Briefly: Antimicrobial activity against Pseudomonas aeruginosa at 2.5 ug/mL by agar diffusion method. In kind it is functional. To be noted: read-out: IZ.
Regarding `c1ccc2c(c1)CCCc1nnc3nncn3c1-2`, the zone of inhibition at 2.5 µg/mL came to 0 mm.

The next assay relates to Bacillus subtilis. Briefly: Antimicrobial activity against Bacillus subtilis at 2.5 ug/mL by agar diffusion method. In kind it is functional. The settings on record: read-out: IZ.
In the case of `c1ccc2c(c1)CCCc1nnc3nncn3c1-2`, the zone of inhibition at 2.5 µg/mL came out at 7 mm.

Another assay has as its system Escherichia coli. The experiment in a line: Antimicrobial activity against Escherichia coli at 2.5 ug/mL by agar diffusion method. To be noted: read-out: IZ. In kind it is functional.
With `c1ccc2c(c1)CCCc1nnc3nncn3c1-2`, the zone of inhibition at 2.5 µg/mL amounted to 0 mm.

A further assay concerns Aspergillus fumigatus. Briefly: Antimicrobial activity against Aspergillus fumigatus at 1.25 ug/mL by agar diffusion method. In kind it is functional. To be noted: read-out: IZ.
In the case of `c1ccc2c(c1)CCCc1nnc3nncn3c1-2`, the zone of inhibition at 1.25 µg/mL worked out at 0 mm.

The test system of a further assay is Penicillium italicum. The experiment in a line: Antimicrobial activity against Penicillium italicum at 1.25 ug/mL by agar diffusion method. In kind it is functional. The settings on record: read-out: IZ.
As for `c1ccc2c(c1)CCCc1nnc3nncn3c1-2`, the zone of inhibition at 1.25 µg/mL worked out at 0 mm.

Another assay deals with Syncephalastrum racemosum. The experiment in a line: Antimicrobial activity against Syncephalastrum racemosum at 1.25 ug/mL by agar diffusion method. In kind it is functional. The settings on record: read-out: IZ.
For `c1ccc2c(c1)CCCc1nnc3nncn3c1-2`, the zone of inhibition at 1.25 µg/mL amounted to 0 mm.

Another assay deals with Candida albicans. The experiment in a line: Antimicrobial activity against Candida albicans at 1.25 ug/mL by agar diffusion method. In kind it is functional. To be noted: read-out: IZ.
As for `c1ccc2c(c1)CCCc1nnc3nncn3c1-2`, the zone of inhibition at 1.25 µg/mL turned out to be 0 mm.

Another assay deals with Staphylococcus aureus. The experiment in a line: Antimicrobial activity against Staphylococcus aureus at 1.25 ug/mL by agar diffusion method. In kind it is functional. The settings on record: read-out: IZ.
On to `c1ccc2c(c1)CCCc1nnc3nncn3c1-2`, for which the zone of inhibition at 1.25 µg/mL is 5 mm.

The next assay concerns Pseudomonas aeruginosa. The experiment in a line: Antimicrobial activity against Pseudomonas aeruginosa at 1.25 ug/mL by agar diffusion method. In kind it is functional. To be noted: read-out: IZ.
In the case of `c1ccc2c(c1)CCCc1nnc3nncn3c1-2`, the zone of inhibition at 1.25 µg/mL stood at 0 mm.

The test system of a further assay is Bacillus subtilis. Briefly: Antimicrobial activity against Bacillus subtilis at 1.25 ug/mL by agar diffusion method. The settings on record: read-out: IZ. In kind it is functional.
`c1ccc2c(c1)CCCc1nnc3nncn3c1-2`: the zone of inhibition at 1.25 µg/mL worked out at 4 mm.

Another assay deals with Escherichia coli. Briefly: Antimicrobial activity against Escherichia coli at 1.25 ug/mL by agar diffusion method. In kind it is functional. To be noted: read-out: IZ.
Regarding `c1ccc2c(c1)CCCc1nnc3nncn3c1-2`, the zone of inhibition at 1.25 µg/mL was 0 mm.

The next assay has as its system Hepatitis C virus. The experiment in a line: Antiviral activity against HCV by cell based replicon assay. In kind it is functional, Hepacivirus hominis.
Conditions: not given
The method, boiled down:
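HCV replicon cells plated at 1×10^4 per well. Next day incubated at 37 °C with serially diluted compound in DMEM with 2% FBS and 0.5% DMSO. HCV RNA copy number measured by quantitative RT-PCR on total cellular RNA. Each point is the average of five replicates. Cytotoxicity measured by MTS in parallel.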
`NC(=O)c1ncn([C@@H]2O[C@H](CO)[C@@H](O)[C@H]2O)n1` [RIBAVIRIN]: the MIC amounted to 16.1 µg/mL (≈ 66.1 µM).

In another assay the test system is Measles morbillivirus. Briefly: Antiviral activity against Measles virus infected in intracranially dosed hamster assessed as inhibition of subacute sclerosing panencephalitis. In kind it is functional.
Conditions: not given
The method, boiled down: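 Hamsters under ether anesthesia injected intracranially, into the subarachnoid space at 2 mm depth, at 5, 10 and 20 mg/kg/day for 10 days. Four animals per group sacrificed on days 1–20. Brains homogenized in PBS and centrifuged, supernatant deproteinized with ethanol, then MIC in brain tissue determined by HPLC and bioassay.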
As to `NC(=O)c1ncn([C@@H]2O[C@H](CO)[C@@H](O)[C@H]2O)n1` [RIBAVIRIN], the MIC worked out at 77.9 µg/mL (≈ 319 µM).

A further assay concerns Aspergillus fumigatus. The experiment in a line: Antimicrobial activity against Aspergillus fumigatus at 5 ug/mL by agar diffusion method. In kind it is functional. To be noted: read-out: IZ.
As for `c1ccc2c(c1)CCCc1nnc3nncn3c1-2`, the zone of inhibition at 5 µg/mL was 10 mm.
